Data on 13 compounds can be found in BindingDB's records for doi:10.1021/acs.jmedchem.5b00162 (University of Montreal, 2015).

Test [1] concerns the target T1, Urotensin-2 receptor (Rattus norvegicus, UniProt P49684).
T1 sequence (P49684 whole entry): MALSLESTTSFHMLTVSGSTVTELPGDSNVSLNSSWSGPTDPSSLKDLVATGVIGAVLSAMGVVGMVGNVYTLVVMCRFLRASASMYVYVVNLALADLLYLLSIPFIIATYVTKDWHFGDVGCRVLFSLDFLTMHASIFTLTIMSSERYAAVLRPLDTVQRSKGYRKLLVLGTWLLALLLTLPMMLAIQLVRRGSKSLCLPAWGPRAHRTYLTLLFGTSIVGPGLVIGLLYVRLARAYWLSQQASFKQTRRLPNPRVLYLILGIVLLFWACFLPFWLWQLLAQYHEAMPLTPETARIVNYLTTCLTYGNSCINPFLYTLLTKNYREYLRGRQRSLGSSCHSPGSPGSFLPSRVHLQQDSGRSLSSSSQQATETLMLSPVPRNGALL
Description: Modulation of urotensin-2 receptor in Sprague-Dawley rat thoracic aortic ring assessed as urotensin-2 related peptide EC50 for induction of aortic ring contraction at 10 uM preincubated for 15 mins followed by urotensin-2 related peptide addition (Rvb = 13 nM).

For test [2], the target named is T1, Urotensin-2 receptor. Description: Modulation of urotensin-2 receptor in Sprague-Dawley rat thoracic aortic ring assessed as human urotensin-2 pEC50 for induction of aortic ring contraction at 10 uM preincubated for 15 mins followed by human urotensin-2 addition (Rvb = 8.71 +/- 0.08 no unit). Summed up: (§1)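 Thoracic aortic rings from adult male Sprague-Dawley rats (250–300 g, killed by CO2). Rings were exposed to test compound for 15 min, then cumulative hUII concentration-response curves were run (10-10–3.10-6 M). Contraction is expressed as % of the 40 mM KCl response, with KCl given at the start and end. EC50/pEC50/Emax come from a variable-slope sigmoidal fit. At least triplicate.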

For test [3], the target named is T1, Urotensin-2 receptor. The test can be described thus: Modulation of urotensin-2 receptor in Sprague-Dawley rat thoracic aortic ring assessed as human urotensin-2 EC50 for induction of aortic ring contraction at 10 uM preincubated for 15 mins followed by human urotensin-2 addition (Rvb = 1.9 nM). Summed up: as §1
The target in test [4] is T1, Urotensin-2 receptor. The test can be described thus: Modulation of urotensin-2 receptor in Sprague-Dawley rat thoracic aortic ring assessed as urotensin-2 related peptide pEC50 for induction of aortic ring contraction at 10 uM preincubated for 15 mins followed by urotensin-2 related peptide addition (Rvb = 7.89 +/- 0.08 no unit).
Test [5] is described as follows: Modulation of urotensin-2 receptor in Sprague-Dawley rat thoracic aortic ring assessed as urotensin-2 related peptide pEC50 for induction of aortic ring contraction at 15 uM preincubated for 15 mins followed by urotensin-2 related peptide addition (Rvb = 7.89 +/- 0.08 no unit).
Test [6] is described as follows: Modulation of urotensin-2 receptor in Sprague-Dawley rat thoracic aortic ring assessed as human urotensin-2 EC50 for induction of aortic ring contraction at 15 uM preincubated for 15 mins followed by human urotensin-2 addition (Rvb = 1.9 nM).
Test [7] can be described thus: Modulation of urotensin-2 receptor in Sprague-Dawley rat thoracic aortic ring assessed as urotensin-2 related peptide EC50 for induction of aortic ring contraction at 15 uM preincubated for 15 mins followed by urotensin-2 related peptide addition (Rvb = 13 nM).
Test [8] in a line: Modulation of urotensin-2 receptor in Sprague-Dawley rat thoracic aortic ring assessed as human urotensin-2 pEC50 for induction of aortic ring contraction at 15 uM preincubated for 15 mins followed by human urotensin-2 addition (Rvb = 8.71 +/- 0.08 no unit).
A short description of test [9]: Modulation of urotensin-2 receptor in Sprague-Dawley rat thoracic aortic ring assessed as human urotensin-2 pEC50 for induction of aortic ring contraction at 8 uM preincubated for 15 mins followed by human urotensin-2 addition (Rvb = 8.71 +/- 0.08 no unit).
Test [10] can be described thus: Modulation of urotensin-2 receptor in Sprague-Dawley rat thoracic aortic ring assessed as urotensin-2 related peptide EC50 for induction of aortic ring contraction at 8 uM preincubated for 15 mins followed by urotensin-2 related peptide addition (Rvb = 13 nM).
A short description of test [11]: Modulation of urotensin-2 receptor in Sprague-Dawley rat thoracic aortic ring assessed as human urotensin-2 EC50 for induction of aortic ring contraction at 8 uM preincubated for 15 mins followed by human urotensin-2 addition (Rvb = 1.9 nM).
A short description of test [12]: Modulation of urotensin-2 receptor in Sprague-Dawley rat thoracic aortic ring assessed as urotensin-2 related peptide pEC50 for induction of aortic ring contraction at 8 uM preincubated for 15 mins followed by urotensin-2 related peptide addition (Rvb = 7.89 +/- 0.08 no unit).
Test [13] addresses T1, Urotensin-2 receptor. Description: Modulation of urotensin-2 receptor in Sprague-Dawley rat thoracic aortic ring assessed as urotensin-2 related peptide EC50 for induction of aortic ring contraction at 11 uM preincubated for 15 mins followed by urotensin-2 related peptide addition (Rvb = 13 nM).
The target in test [14] is T1, Urotensin-2 receptor. Description: Modulation of urotensin-2 receptor in Sprague-Dawley rat thoracic aortic ring assessed as urotensin-2 related peptide pEC50 for induction of aortic ring contraction at 11 uM preincubated for 15 mins followed by urotensin-2 related peptide addition (Rvb = 7.89 +/- 0.08 no unit).
For test [15], the target named is T1, Urotensin-2 receptor. Description: Modulation of urotensin-2 receptor in Sprague-Dawley rat thoracic aortic ring assessed as human urotensin-2 EC50 for induction of aortic ring contraction at 11 uM preincubated for 15 mins followed by human urotensin-2 addition (Rvb = 1.9 nM).
For test [16], the target named is T1, Urotensin-2 receptor. Description: Modulation of urotensin-2 receptor in Sprague-Dawley rat thoracic aortic ring assessed as human urotensin-2 pEC50 for induction of aortic ring contraction at 11 uM preincubated for 15 mins followed by human urotensin-2 addition (Rvb = 8.71 +/- 0.08 no unit).
The target in test [17] is T1, Urotensin-2 receptor. Description: Modulation of urotensin-2 receptor in Sprague-Dawley rat thoracic aortic ring assessed as human urotensin-2 pEC50 for induction of aortic ring contraction at 14 uM preincubated for 15 mins followed by human urotensin-2 addition (Rvb = 8.71 +/- 0.08 no unit).
The target in test [18] is T1, Urotensin-2 receptor. The test can be described thus: Modulation of urotensin-2 receptor in Sprague-Dawley rat thoracic aortic ring assessed as urotensin-2 related peptide pEC50 for induction of aortic ring contraction at 14 uM preincubated for 15 mins followed by urotensin-2 related peptide addition (Rvb = 7.89 +/- 0.08 no unit).
The target in test [19] is T1, Urotensin-2 receptor. The test can be described thus: Modulation of urotensin-2 receptor in Sprague-Dawley rat thoracic aortic ring assessed as human urotensin-2 EC50 for induction of aortic ring contraction at 14 uM preincubated for 15 mins followed by human urotensin-2 addition (Rvb = 1.9 nM).
Test [20] concerns the target T1, Urotensin-2 receptor. The test can be described thus: Modulation of urotensin-2 receptor in Sprague-Dawley rat thoracic aortic ring assessed as urotensin-2 related peptide EC50 for induction of aortic ring contraction at 14 uM preincubated for 15 mins followed by urotensin-2 related peptide addition (Rvb = 13 nM).
Test [21] addresses T1, Urotensin-2 receptor. Description: Modulation of urotensin-2 receptor in Sprague-Dawley rat thoracic aortic ring assessed as human urotensin-2 pEC50 for induction of aortic ring contraction at 4 uM preincubated for 15 mins followed by human urotensin-2 addition (Rvb = 8.71 +/- 0.08 no unit).
Test [22] has as its target T1, Urotensin-2 receptor. Description: Modulation of urotensin-2 receptor in Sprague-Dawley rat thoracic aortic ring assessed as human urotensin-2 EC50 for induction of aortic ring contraction at 4 uM preincubated for 15 mins followed by human urotensin-2 addition (Rvb = 1.9 nM).
For test [23], the target named is T1, Urotensin-2 receptor. The test can be described thus: Modulation of urotensin-2 receptor in Sprague-Dawley rat thoracic aortic ring assessed as human urotensin-2 pEC50 for induction of aortic ring contraction at 1 uM preincubated for 15 mins followed by human urotensin-2 addition (Rvb = 8.71 +/- 0.08 no unit).
Test [24] addresses T1, Urotensin-2 receptor. The test can be described thus: Modulation of urotensin-2 receptor in Sprague-Dawley rat thoracic aortic ring assessed as human urotensin-2 EC50 for induction of aortic ring contraction at 1 uM preincubated for 15 mins followed by human urotensin-2 addition (Rvb = 1.9 nM).

For `NCCC[C@@H]1N[C@H](c2cccc3ccccc23)c2[nH]c(C(=O)O)cc2N(CCc2ccc(O)cc2)C1=O`, the EC50 at Urotensin-2 receptor [1] was 4.5 nM; on Urotensin-2 receptor [2], 5.6 nM; at Urotensin-2 receptor [3], 5.7 nM; at Urotensin-2 receptor [4] it was 4.6 nM.

In the case of `NCCCC[C@@H]1N[C@@H](c2ccc3ccccc3c2)c2[nH]c(C(=O)O)cc2N(CCc2ccc(O)cc2)C1=O`, the EC50 at Urotensin-2 receptor [1] amounted to 8.7 nM; on Urotensin-2 receptor [2] it was 1.5 nM; on Urotensin-2 receptor [3] it was 1.5 nM; on Urotensin-2 receptor [4], 8.7 nM.

Turning to `NCCCC[C@@H]1N[C@H](c2ccc3ccccc3c2)c2[nH]c(C(=O)O)cc2N(CCc2ccc(O)cc2)C1=O`, the EC50 came out at 8.2 nM at Urotensin-2 receptor [1], 4.9 nM on Urotensin-2 receptor [2], 5 nM on Urotensin-2 receptor [3] and 8.3 nM on Urotensin-2 receptor [4].

On to `NCCCC[C@@H]1N=C(c2ccc(-c3ccccc3)cc2)c2[nH]c(C(=O)O)cc2N(CCc2ccc(O)cc2)C1=O`, for which the EC50 in test [5] stood at 12 nM; in test [6], 6.6 nM; in test [7] it was 12 nM; in test [8], 6.5 nM.

For `NCCCC[C@@H]1N=C(c2cccc3ccccc23)c2[nH]c(C(=O)O)cc2N(CCc2ccc(O)cc2)C1=O`, the EC50 in test [9] stood at 7.8 nM; in test [10] it was 5.3 nM; in [11], 7.8 nM; in test [12] it was 5.4 nM.

Take `NCCC[C@@H]1N[C@H](c2ccc(-c3ccccc3)cc2)c2[nH]c(C(=O)O)cc2N(CCc2ccc(O)cc2)C1=O`: the EC50 on Urotensin-2 receptor [13] came out at 8.1 nM; at Urotensin-2 receptor [14], 8.1 nM; on Urotensin-2 receptor [15] it was 4.3 nM; on Urotensin-2 receptor [16] it was 4.3 nM.

On to `NCCCC[C@@H]1N[C@@H](c2ccc(-c3ccccc3)cc2)c2[nH]c(C(=O)O)cc2N(CCc2ccc(O)cc2)C1=O`, for which the EC50 at Urotensin-2 receptor [17] is 8.7 nM; at Urotensin-2 receptor [18], 10 nM; at Urotensin-2 receptor [19] it was 8.8 nM; at Urotensin-2 receptor [20], 10 nM.

As for `NCCCC[C@@H]1N[C@H](c2ccc(-c3ccccc3)cc2)c2[nH]c(C(=O)O)cc2N(CCc2ccc(O)cc2)C1=O`, the EC50 at Urotensin-2 receptor [21] was 3.5 nM; at Urotensin-2 receptor [22], 3.5 nM; on Urotensin-2 receptor [18] it was 19 nM; on Urotensin-2 receptor [23] it was 4.5 nM; on Urotensin-2 receptor [24], 4.5 nM; at Urotensin-2 receptor [20] it was 19 nM.

Turning to `NCCC[C@@H]1N[C@@H](c2cccc3ccccc23)c2[nH]c(C(=O)O)cc2N(CCc2ccc(O)cc2)C1=O`, the EC50 was found to be 3.7 nM at Urotensin-2 receptor [1], 4.8 nM at Urotensin-2 receptor [2], 4.8 nM on Urotensin-2 receptor [3] and 3.6 nM at Urotensin-2 receptor [4].

Turning to `NCCCC[C@@H]1N=C(c2ccc3ccccc3c2)c2[nH]c(C(=O)O)cc2N(CCc2ccc(O)cc2)C1=O`, the EC50 at Urotensin-2 receptor [1] was 21 nM; on Urotensin-2 receptor [2] it was 4.7 nM; on Urotensin-2 receptor [3] it was 4 nM; at Urotensin-2 receptor [4], 21 nM.

With `NCCC[C@@H]1N=C(c2ccc3ccccc3c2)c2[nH]c(C(=O)O)cc2N(CCc2ccc(O)cc2)C1=O`, the EC50 at Urotensin-2 receptor [1] is 6.8 nM; on Urotensin-2 receptor [2], 9.3 nM; at Urotensin-2 receptor [3] it was 9.5 nM; on Urotensin-2 receptor [4], 6.8 nM.

As to `NCCC[C@@H]1N=C(c2cccc3ccccc23)c2[nH]c(C(=O)O)cc2N(CCc2ccc(O)cc2)C1=O`, the EC50 is 12 nM on Urotensin-2 receptor [1], 2.6 nM on Urotensin-2 receptor [2], 2.7 nM on Urotensin-2 receptor [3] and 12 nM at Urotensin-2 receptor [4].

For `NCCC[C@@H]1N=C(c2ccc(-c3ccccc3)cc2)c2[nH]c(C(=O)O)cc2N(CCc2ccc(O)cc2)C1=O`, the EC50 was determined as 23 nM on Urotensin-2 receptor [1], 12 nM on Urotensin-2 receptor [2], 12 nM on Urotensin-2 receptor [3] and 23 nM at Urotensin-2 receptor [4].

One may read the EC50 as the concentration needed to bring the measured effect to its halfway point.
